Laboratory results taken from ChEMBL document CHEMBL1275567, “In vitro activity of TR-700, the antibacterial moiety of the prodrug TR-701, against linezolid-resistant strains” (2008).
Converted amounts (≈) assume the structure as drawn.

Legend:
Format in all cases: functional
Enterococcus faecium [1] = test: Antimicrobial activity against linezolid-resistant Enterococcus faecium by broth microdilution method
Method in brief: (§1)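 MIC by CLSI broth microdilution for aerobically growing bacteria, in Mueller-Hinton II broth. Test organisms were recent clinical isolates from diverse geographic centers plus laboratory-derived oxazolidinone-resistant mutants. QC strains S. aureus ATCC 29213 and E. faecalis ATCC 29212 were included in each assay set to confirm proper assay performance.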

Staphylococcus hominis = test: Antimicrobial activity against linezolid-resistant Staphylococcus hominis by broth microdilution method; method in brief: as §1
Enterococcus faecalis [2] = test: Antimicrobial activity against linezolid-resistant Enterococcus faecalis 413 harboring G2576U mutation in peptidyl transferase centre by broth microdilution method; method in brief: as §1
Staphylococcus aureus [3] = test: Antimicrobial activity against linezolid-resistant methicillin-resistant Staphylococcus aureus NRS119 harboring G2576U mutation in peptidyl transferase centre by broth microdilution method; method in brief: as §1
[4] = test system: Staphylococcus epidermidis; test: Antimicrobial activity against linezolid-resistant Staphylococcus epidermidis by broth microdilution method; method in brief: as §1
Staphylococcus aureus [5] = test: Antimicrobial activity against linezolid-resistant methicillin-resistant Staphylococcus aureus NRS127 by broth microdilution method; method in brief: as §1
Staphylococcus aureus [6] = test: Antimicrobial activity against linezolid-resistant Staphylococcus aureus 131-6952X harboring plasmid borne cfr gene by broth microdilution method; method in brief: as §1
Staphylococcus aureus [7] = test: Antimicrobial activity against linezolid-resistant Staphylococcus aureus 425 harboring G2447U in peptidyl transferase centre by broth microdilution method; method in brief: as §1
Staphylococcus aureus [8] = test: Antimicrobial activity against linezolid-resistant methicillin-resistant Staphylococcus aureus NRS120 harboring G2576U mutation in peptidyl transferase centre by broth microdilution method
Staphylococcus aureus [9] = test: Antimicrobial activity against linezolid-resistant Staphylococcus aureus 004-737X harboring plasmid borne cfr gene by broth microdilution method; method in brief: as §1
Enterococcus faecium [10] = test: Antimicrobial activity against linezolid-resistant Enterococcus faecium 854 harboring G2576U mutation in peptidyl transferase centre by broth microdilution method; method in brief: as §1
Staphylococcus aureus [11] = test: Antimicrobial activity against linezolid-resistant Staphylococcus aureus 480 harboring G2447U in peptidyl transferase centre by broth microdilution method; method in brief: as §1
Enterococcus faecalis [12] = test: Antimicrobial activity against linezolid-resistant Enterococcus faecalis 414 harboring G2576U mutation in peptidyl transferase centre by broth microdilution method; method in brief: as §1
Staphylococcus aureus [13] = test: Antimicrobial activity against linezolid-resistant Staphylococcus aureus 1652 harboring U2500A mutation in peptidyl transferase centre by broth microdilution method; method in brief: as §1
Enterococcus faecalis [14] = test: Antimicrobial activity against linezolid-resistant Enterococcus faecalis by broth microdilution method; method in brief: as §1
Staphylococcus aureus [15] = test: Antimicrobial activity against linezolid-resistant methicillin-resistant Staphylococcus aureus NRS121 harboring G2576U mutation in peptidyl transferase centre by broth microdilution method; method in brief: as §1
Staphylococcus aureus [16] = test: Antimicrobial activity against linezolid-resistant methicillin-resistant Staphylococcus aureus NRS271 harboring G2576U mutation in peptidyl transferase centre by broth microdilution method; method in brief: as §1
Staphylococcus aureus [17] = test: Antimicrobial activity against linezolid-resistant Staphylococcus aureus by broth microdilution method; method in brief: as §1
Mammaliicoccus sciuri = test: Antimicrobial activity against linezolid-resistant Staphylococcus sciuri by broth microdilution method; method in brief: as §1
Staphylococcus aureus [18] = test: Antimicrobial activity against Staphylococcus aureus 1651 harboring G2576U mutation in peptidyl transferase centre by broth microdilution method; method in brief: as §1
Staphylococcus aureus [19] = test: Antimicrobial activity against linezolid-resistant Staphylococcus aureus CM/05 3067 harboring chromosomal cfr gene by broth microdilution method; method in brief: as §1
Enterococcus faecalis [20] = test: Antimicrobial activity against linezolid-resistant Enterococcus faecalis 3128 harboring G2576U mutation in peptidyl transferase centre by broth microdilution method; method in brief: as §1
Enterococcus faecalis [21] = test: Antimicrobial activity against linezolid-resistant Enterococcus faecalis 412 harboring G2576U mutation in peptidyl transferase centre by broth microdilution method; method in brief: as §1
Staphylococcus aureus [22] = test: Antimicrobial activity against […] 29213 by broth microdilution method; method in brief: as §1
Enterococcus faecalis [23] = test: Antimicrobial activity against linezolid-resistant Enterococcus faecalis 411 harboring G2576U mutation in peptidyl transferase centre by broth microdilution method; method in brief: as §1
Enterococcus faecalis [24] = test: Antimicrobial activity against linezolid-resistant Enterococcus faecalis 3124 harboring G2576U mutation in peptidyl transferase centre by broth microdilution method; method in brief: as §1
Enterococcus faecalis [25] = test: Antimicrobial activity against linezolid-resistant Enterococcus faecalis 1172 harboring G2576U mutation in peptidyl transferase centre by broth microdilution method; method in brief: as §1

SMILES	MIC50 (Enterococcus faecium [1]) [mg/L]	MIC90 (Enterococcus faecium [1]) [mg/L]	MIC (Staphylococcus hominis) [mg/L]	MIC (Enterococcus faecalis [2]) [mg/L]	MIC (Staphylococcus aureus [3]) [mg/L]	MIC50 [4] [mg/L]	MIC (Staphylococcus aureus [5]) [mg/L]	MIC (Staphylococcus aureus [6]) [mg/L]	MIC (Staphylococcus aureus [7]) [mg/L]	MIC (Staphylococcus aureus [9]) [mg/L]	MIC (Enterococcus faecium [10]) [mg/L]	MIC (Staphylococcus aureus [11]) [mg/L]	MIC (Enterococcus faecalis [12]) [mg/L]	MIC (Staphylococcus aureus [13]) [mg/L]	MIC (Staphylococcus aureus [18]) [mg/L]	MIC (Staphylococcus aureus [19]) [mg/L]	MIC (Enterococcus faecalis [21]) [mg/L]	MIC (Staphylococcus aureus [22]) [mg/L]	MIC (Enterococcus faecalis [23]) [mg/L]	MIC (Enterococcus faecalis [25]) [mg/L]	also measured
CC(=O)NC[C@H]1CN(c2ccc(N3CCOCC3)c(F)c2)C(=O)O1 [LINEZOLID]	32 (≈ 94.9 µM)	64 (≈ 190 µM)	16 (≈ 47.4 µM)	32 (≈ 94.9 µM)	64 (≈ 190 µM)	32 (≈ 94.9 µM)	8 (≈ 23.7 µM)	32 (≈ 94.9 µM)	32 (≈ 94.9 µM)	8 (≈ 23.7 µM)	16 (≈ 47.4 µM)	> 32	32 (≈ 94.9 µM)	32 (≈ 94.9 µM)	16 (≈ 47.4 µM)	16 (≈ 47.4 µM)					MIC90 [4]: > 128 mg/L; MIC (Staphylococcus aureus [8]): 64 mg/L (≈ 190 µM); MIC50 (Enterococcus faecalis [14]): 32 mg/L (≈ 94.9 µM); MIC90 (Enterococcus faecalis [14]): 32 mg/L (≈ 94.9 µM); MIC (Staphylococcus aureus [15]): 64 mg/L (≈ 190 µM); MIC (Staphylococcus aureus [16]): 32 mg/L (≈ 94.9 µM); MIC50 (Staphylococcus aureus [17]): 2 mg/L (≈ 5.93 µM); MIC90 (Staphylococcus aureus [17]): 16 mg/L (≈ 47.4 µM); MIC (Mammaliicoccus sciuri): 16 mg/L (≈ 47.4 µM)
Cc1onc(-c2ccccc2)c1C(=O)N[C@@H]1C(=O)N2[C@@H]1SC(C)(C)[C@@H]2C(=O)O [OXACILLIN]				> 32			32 (≈ 79.7 µM)	> 2	0.12 (≈ 0.299 µM)	> 2	> 32	< 0.03	16 (≈ 39.9 µM)	32 (≈ 79.7 µM)	> 32	> 32	16 (≈ 39.9 µM)	0.12 (≈ 0.299 µM)	> 32	32 (≈ 79.7 µM)	MIC (Enterococcus faecalis [20]): 2 mg/L (≈ 4.98 µM); MIC (Enterococcus faecalis [24]): 8 mg/L (≈ 19.9 µM)
CC1(C)S[C@@H]2[C@H](NC(=O)Cc3ccccc3)C(=O)N2[C@H]1C(=O)O [PENICILLIN G]				4 (≈ 12 µM)			16 (≈ 47.8 µM)		1 (≈ 2.99 µM)			0.25 (≈ 0.748 µM)	1 (≈ 2.99 µM)	32 (≈ 95.7 µM)	16 (≈ 47.8 µM)		2 (≈ 5.98 µM)	1 (≈ 2.99 µM)	4 (≈ 12 µM)	4 (≈ 12 µM)	
Cn1nnc(-c2ccc(-c3ccc(N4C[C@H](CO)OC4=O)cc3F)cn2)n1 [TEDIZOLID]	2 (≈ 5.4 µM)	4 (≈ 10.8 µM)	2 (≈ 5.4 µM)		4 (≈ 10.8 µM)	4 (≈ 10.8 µM)	1 (≈ 2.7 µM)	1 (≈ 2.7 µM)	8 (≈ 21.6 µM)	0.5 (≈ 1.35 µM)	2 (≈ 5.4 µM)	16 (≈ 43.2 µM)		4 (≈ 10.8 µM)	2 (≈ 5.4 µM)	1 (≈ 2.7 µM)	2 (≈ 5.4 µM)	1 (≈ 2.7 µM)	2 (≈ 5.4 µM)		MIC90 [4]: 8 mg/L (≈ 21.6 µM); MIC (Staphylococcus aureus [8]): 8 mg/L (≈ 21.6 µM); MIC50 (Enterococcus faecalis [14]): 4 mg/L (≈ 10.8 µM); MIC90 (Enterococcus faecalis [14]): 4 mg/L (≈ 10.8 µM); MIC (Staphylococcus aureus [15]): 4 mg/L (≈ 10.8 µM); MIC (Staphylococcus aureus [16]): 2 mg/L (≈ 5.4 µM); MIC50 (Staphylococcus aureus [17]): 0.25 mg/L (≈ 0.675 µM); MIC90 (Staphylococcus aureus [17]): 2 mg/L (≈ 5.4 µM); MIC (Mammaliicoccus sciuri): 2 mg/L (≈ 5.4 µM)
CN[C@H](CC(C)C)C(=O)N[C@H]1C(=O)N[C@@H](CC(N)=O)C(=O)N[C@H]2C(=O)N[C@H]3C(=O)N[C@H](C(=O)N[C@H](C(=O)O)c4cc(O)cc(O)c4-c4cc3ccc4O)[C@H](O)c3ccc(c(Cl)c3)Oc3cc2cc(c3O[C@@H]2O[C@H](CO)[C@@H](O)[C@H](O)[C@H]2O[C@H]2C[C@](C)(N)[C@H](O)[C@H](C)O2)Oc2ccc(cc2Cl)[C@H]1O [VANCOMYCIN]				1 (≈ 0.69 µM)							> 32		32 (≈ 22.1 µM)				1 (≈ 0.69 µM)		1 (≈ 0.69 µM)	> 32	MIC (Enterococcus faecalis [20]): > 32 mg/L; MIC (Enterococcus faecalis [24]): > 32 mg/L
